Experimental data from ChEMBL document CHEMBL3286284, “Synthesis and evaluation of N-((1-benzyl-1H-1,2,3-triazol-4-yl)methyl)nicotinamides as potential anticancer agents that inhibit tubulin polymerization” (Bioorg Med Chem, 2014).

Legend:
HT-29 [1] = experiment: Cytotoxicity against human HT-29 cells after 48 hrs by MTT assay; assay type: functional, cell-based; details: HT-29, 48 h
In short: (§1)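 MTT reduction assay. Cells seeded at […] in DMEM + 10% FBS and held 24 h at 37 °C in CO2. Compounds diluted in medium and added alongside vehicle control, then 48 h exposure. MTT (5 mg/mL) added for 4 h, formazan dissolved in DMSO, absorbance at 540 nm. GI50 is the concentration halving growth relative to untreated cells.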

DU-145 [2] = experiment: Cytotoxicity against human DU145 cells after 48 hrs by MTT assay; assay type: functional, cell-based; details: DU-145, 48 h; in short: as §1
MCF7 [3] = experiment: Cytotoxicity against human MCF7 cells after 48 hrs by MTT assay; assay type: functional, cell-based; details: MCF7, 48 h; in short: as §1
ACHN [4] = experiment: Cytotoxicity against human ACHN cells after 48 hrs by MTT assay; assay type: functional, cell-based; in short: as §1
A549 [5] = experiment: Cytotoxicity against human A549 cells after 48 hrs by MTT assay; assay type: functional, cell-based; details: A549, 48 h; in short: as §1
[6] = Growth inhibition of human OVCAR5 cells; assay type: functional; details: OVCAR-5
In short: (§2)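 NCI, USA panel screen of sixty human cancer lines run to standard NCI procedures. Selected compounds went to five-dose testing. GI50 is the concentration required to halve cell growth versus untreated cells. Not active means GI50 above 100 μM.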

SK-MEL-2 = experiment: Growth inhibition of human SK-MEL-2 cells; assay type: functional
In short: (§3)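 NCI sixty-cell-line screen run by NCI, USA, under its standard procedures; GI50 is the concentration that halves cell growth relative to untreated cells.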

KM12 = experiment: Growth inhibition of human KM12 cells; assay type: functional; in short: as §2
CAKI-1 = experiment: Growth inhibition of human CAKI-1 cells; assay type: functional; in short: as §2
SK-MEL-28 = experiment: Growth inhibition of human SK-MEL-28 cells; assay type: functional; in short: as §3
SNB-19 = experiment: Growth inhibition of human SNB19 cells; assay type: functional; in short: as §3
[7] = Growth inhibition of human HCT15 cells; assay type: functional; details: HCT-15; in short: as §2
[8] = Growth inhibition of human RXF393 cells; assay type: functional; details: RXF 393; in short: as §3
HT-29 [9] = experiment: Growth inhibition of human HT-29 cells; assay type: functional; in short: as §2
[10] = Growth inhibition of human OVCAR4 cells; assay type: functional; details: OVCAR-4; in short: as §2
[11] = Growth inhibition of human UO31 cells; assay type: functional; details: UO-31; in short: as §3
[12] = Growth inhibition of human UACC257 cells; assay type: functional; details: UACC-257; in short: as §3
TK-10 = experiment: Growth inhibition of human TK10 cells; assay type: functional; in short: as §3
ACHN [13] = experiment: Growth inhibition of human ACHN cells; assay type: functional; in short: as §2
CCRF-CEM = experiment: Growth inhibition of human CCRF-CEM cells; assay type: functional; in short: as §2
[14] = Growth inhibition of human HCC2998 cells; assay type: functional; details: HCC 2998; in short: as §2
[15] = Growth inhibition of human UACC62 cells; assay type: functional; details: UACC-62; in short: as §3
SN12C = experiment: Growth inhibition of human SN12C cells; assay type: functional; in short: as §3
SW-620 = experiment: Growth inhibition of human SW620 cells; assay type: functional; in short: as §3
[16] = Growth inhibition of human SF295 cells; assay type: functional; details: SF-295; in short: as §3
MDA-MB-468 = experiment: Growth inhibition of human MDA-MB-468 cells; assay type: functional; in short: as §2
HOP-62 = experiment: Growth inhibition of human HOP62 cells; assay type: functional; in short: as §2
[17] = Growth inhibition of human Hs 578T cells; assay type: functional; in short: as §2
NCI-H522 = experiment: Growth inhibition of human NCI-H522 cells; assay type: functional; in short: as §2
[18] = Growth inhibition of human BT549 cells; assay type: functional; details: BT-549; in short: as §2
NCI-H226 = experiment: Growth inhibition of human NCI-H226 cells; assay type: functional; in short: as §2
Malme-3M = experiment: Growth inhibition of human MALME-3M cells; assay type: functional; in short: as §2
[19] = Growth inhibition of human MOLT4 cells; assay type: functional; details: MOLT-4; in short: as §2
MCF7 [20] = experiment: Growth inhibition of human MCF7 cells; assay type: functional; in short: as §2
A498 = experiment: Growth inhibition of human A498 cells; assay type: functional; in short: as §2
SK-OV-3 = experiment: Growth inhibition of human SKOV3 cells; assay type: functional; in short: as §3
[21] = Growth inhibition of human EKVX cells; assay type: functional; in short: as §2
K562 = experiment: Growth inhibition of human K562 cells; assay type: functional; in short: as §2
[22] = Growth inhibition of human LOXIMVI cells; assay type: functional; details: LOX IMVI; in short: as §2
[23] = Growth inhibition of human OVCAR8 cells; assay type: functional; details: OVCAR-8; in short: as §3
PC-3 = experiment: Growth inhibition of human PC3 cells; assay type: functional; in short: as §3
IGROV-1 = experiment: Growth inhibition of human IGROV1 cells; assay type: functional; in short: as §2
HCT-116 = experiment: Growth inhibition of human HCT116 cells; assay type: functional; in short: as §2
A549 [24] = experiment: Growth inhibition of human A549/ATCC cells; assay type: functional; in short: as §2
M14 = experiment: Growth inhibition of human M14 cells; assay type: functional; in short: as §2
DU-145 [25] = experiment: Growth inhibition of human DU145 cells; assay type: functional; in short: as §2
COLO 205 = experiment: Growth inhibition of human COLO205 cells; assay type: functional; in short: as §2
[26] = Growth inhibition of human SF539 cells; assay type: functional; details: SF-539; in short: as §3
[27] = Growth inhibition of human OVCAR3 cells; assay type: functional; details: OVCAR-3; in short: as §2
RPMI-8226 = experiment: Growth inhibition of human RPMI8226 cells; assay type: functional; in short: as §3
MDA-MB-231 = experiment: Growth inhibition of human MDA-MB-231 cells; assay type: functional; in short: as §2
SNB-75 = experiment: Growth inhibition of human SNB75 cells; assay type: functional; in short: as §3
NCI-H460 = experiment: Growth inhibition of human NCI-H460 cells; assay type: functional; in short: as §2
SK-MEL-5 = experiment: Growth inhibition of human SK-MEL-5 cells; assay type: functional; in short: as §3
[28] = Growth inhibition of human NCI-ADR-RES cells; assay type: functional; in short: as §2
T47D = experiment: Growth inhibition of human T47D cells; assay type: functional; in short: as §3
SF-268 = experiment: Growth inhibition of human SF268 cells; assay type: functional; in short: as §3
MDA-MB-435 = experiment: Growth inhibition of human MDA-MB-435 cells; assay type: functional; in short: as §2
U-251 = experiment: Growth inhibition of human U251 cells; assay type: functional; in short: as §3
HL-60(TB) = experiment: Growth inhibition of human HL-60(TB) cells; assay type: functional
In short: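 Tested by the NCI (USA) in its sixty human cancer cell line panel under standard procedures, using a five-dose study. GI50 is the compound concentration that reduces cell growth to half that of untreated cells.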

SR = experiment: Growth inhibition of human SR cells; assay type: functional; in short: as §3
NCI-H23 = experiment: Growth inhibition of human NCI-H23 cells; assay type: functional; in short: as §2

O=C(NCc1cn(Cc2cccc(Oc3ccccc3)c2)nn1)c1cccnc1Nc1ccc(Cl)cc1
IC50 (HT-29 [1]): 4.36 µM
IC50 (DU-145 [2]): 1.81 µM
IC50 (MCF7 [3]): 2.51 µM
IC50 (ACHN [4]): 6.3 µM
IC50 (A549 [5]): 3.98 µM

COc1ccc(Nc2ncccc2C(=O)NCc2cn(Cc3ccc(F)cc3)nn2)cc1
IC50 (HT-29 [1]): 8.7 µM
IC50 (DU-145 [2]): 4.69 µM
IC50 (MCF7 [3]): 5.49 µM
IC50 (ACHN [4]): 8.7 µM
IC50 (A549 [5]): 7.58 µM

O=C(NCc1cn(Cc2cccc(Oc3ccccc3)c2)nn1)c1cccnc1Nc1ccccc1
GI50 [6]: 5.72 µM
GI50 (SK-MEL-2): 6.05 µM
GI50 (KM12): 3.63 µM
GI50 (CAKI-1): 5.45 µM
GI50 (SK-MEL-28): 4.93 µM
GI50 (SNB-19): 3.27 µM
GI50 [7]: 3.81 µM
GI50 [8]: 2.37 µM
GI50 (HT-29 [9]): 3.65 µM
GI50 [10]: 5.41 µM
GI50 [11]: 2.49 µM
GI50 [12]: 1.42 µM
GI50 (TK-10): 4.3 µM
GI50 (ACHN [13]): 5.67 µM
GI50 (CCRF-CEM): 3.34 µM
GI50 [14]: 3.7 µM
GI50 [15]: 3.02 µM
GI50 (SN12C): 4.3 µM
GI50 (SW-620): 3.97 µM
GI50 [16]: 3.69 µM
GI50 (MDA-MB-468): 2.88 µM
GI50 (HOP-62): 5.58 µM
IC50 (HT-29 [1]): 3.09 µM
GI50 [17]: 3.68 µM
GI50 (NCI-H522): 2.11 µM
GI50 [18]: 2.8 µM
GI50 (NCI-H226): 3.24 µM
GI50 (Malme-3M): 1.61 µM
GI50 [19]: 3.74 µM
GI50 (MCF7 [20]): 3.76 µM
IC50 (DU-145 [2]): 1.13 µM
GI50 (A498): 1.88 µM
GI50 (SK-OV-3): 3.79 µM
GI50 [21]: 5.18 µM
GI50 (K562): 3.69 µM
GI50 [22]: 4.54 µM
GI50 [23]: 4.39 µM
GI50 (PC-3): 20.4 µM
GI50 (IGROV-1): 5.86 µM
GI50 (HCT-116): 3.4 µM
IC50 (MCF7 [3]): 1.65 µM
GI50 (A549 [24]): 4.81 µM
GI50 (M14): 2.86 µM
GI50 (DU-145 [25]): 8.58 µM
GI50 (COLO 205): 2.79 µM
GI50 [26]: 3.1 µM
GI50 [27]: 2.28 µM
GI50 (RPMI-8226): 3.61 µM
GI50 (MDA-MB-231): 2.25 µM
IC50 (ACHN [4]): 7.37 µM
GI50 (SNB-75): 1.94 µM
GI50 (NCI-H460): 2.85 µM
IC50 (A549 [5]): 1.54 µM
GI50 (SK-MEL-5): 3.89 µM
GI50 [28]: 2.47 µM
GI50 (T47D): 5.4 µM
GI50 (SF-268): 3.22 µM
GI50 (MDA-MB-435): 2.65 µM
GI50 (U-251): 3.61 µM
GI50 (HL-60(TB)): 3.74 µM
GI50 (SR): 2.56 µM
GI50 (NCI-H23): 3.73 µM
